Laboratory results taken from ChEMBL document CHEMBL1799933, “Discovery of a selective allosteric M1 receptor modulator with suitable development properties based on a quinolizidinone carboxylic acid scaffold” (J Med Chem, 2011).
Active and inactive are the calls of the source. The calls are words filed in the database; no cut-off is given here.

Legend:
Cerebrospinal fluid = experiment: Drug level in Sprague-Dawley rat cerebrospinal fluid at 10 mg/kg, po; type: ADME, organism-based; parameters: dose 10 mg/kg, route oral; details: in vivo, read-out: Drug uptake
Summary of the method: (§1)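 Rats dosed orally at 10 mpk. Plasma, brain and CSF sampled at 2 h and concentrations determined by bioanalysis.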

[1] = molecular target: T1, Muscarinic acetylcholine receptor M1 (Homo sapiens) (UniProt P11229); experiment: Positive allosteric modulation of human muscarinic M1 receptor expressed in CHONFAT cells assessed as potentiation of acetylcholine-induced calcium mobilization at 0.1 uM preincubated for 4 mins measured after 1 hr by FLIPR assay relative to control; type: functional, cell-based
T1 sequence (whole entry): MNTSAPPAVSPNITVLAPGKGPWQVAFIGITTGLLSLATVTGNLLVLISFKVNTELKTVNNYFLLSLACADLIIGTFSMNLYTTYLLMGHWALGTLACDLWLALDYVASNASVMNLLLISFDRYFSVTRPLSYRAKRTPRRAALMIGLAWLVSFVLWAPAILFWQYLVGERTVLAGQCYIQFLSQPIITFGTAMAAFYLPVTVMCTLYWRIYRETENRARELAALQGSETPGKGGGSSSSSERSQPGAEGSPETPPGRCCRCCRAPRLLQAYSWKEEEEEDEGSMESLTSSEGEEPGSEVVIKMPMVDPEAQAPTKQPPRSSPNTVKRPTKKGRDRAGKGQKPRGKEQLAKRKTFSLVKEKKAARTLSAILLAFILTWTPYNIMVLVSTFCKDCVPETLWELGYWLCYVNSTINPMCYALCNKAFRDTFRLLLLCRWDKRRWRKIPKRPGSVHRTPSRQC
Summary of the method: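 CHO-NFAT cells expressing human M1, 25,000 cells/well, grown overnight at 37 °C, 6% CO2. Washed in HBSS with 20 mM Hepes, 2.5 mM probenecid, 0.1% BSA, then loaded with 1 μM Fluo-4AM for 1 h at 37 °C. Compound preincubated 4 min (final DMSO 0.67%), then serially diluted ACh added for 4 min. Ca2+ flux read by FLIPR384; fold leftward shift of the ACh dose-response curve.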

[2] = Clearance in dog at 3 mg/kg, po and 1 mg/kg, iv; type: ADME, organism-based, Canis lupus familiaris; details: in vivo
Summary of the method: (§2)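 Dog PK, n = 2 animals. Given orally at 3 mg/kg and intravenously at 1 mg/kg. Interanimal variability under 20% for all values.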

[3] = molecular target: Voltage-gated inwardly rectifying potassium channel KCNH2 (Homo sapiens, UniProt Q12809); experiment: Inhibition of human ERG
[4] = Oral bioavailability in dog at 3 mg/kg; type: ADME, organism-based, Canis lupus familiaris; details: in vivo; summary of the method: as §2
Mus musculus [5] = experiment: Antiamnesic activity against scopolamine-induced dementia in ip dosed B6SJL mouse assessed as increase in freezing behavior at 3 uM plasma concentration; type: functional, organism-based
[6] = molecular target: Muscarinic acetylcholine receptor M3 (Homo sapiens) (UniProt P20309); experiment: Agonist activity at human muscarinic M3 receptor expressed in CHONFAT cells assessed as increase in acetylcholine-induced calcium mobilization at 10 uM preincubated for 4 mins measured after 1 hr by FLIPR assay; type: functional, cell-based
Summary of the method: (§3)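 CHO-NFAT cells expressing the named muscarinic receptor (human M1–M4; rhesus, dog or rat M1 in CHO-K1) were plated at 25,000 cells/well and grown overnight at 37 °C, 6% CO2. Cells were loaded with 1 μM Fluo-4AM for 1 h, washed, and preincubated 4 min with serially diluted compound (final DMSO 0.67%). They were then stimulated 4 min with an EC20 of ACh, and Ca2+ flux was read by FLIPR384.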

[7] = Metabolic stability in human NADPH-fortified hepatic microsomes assessed as oxidative metabolism; type: ADME, Liver
Summary of the method: (§4)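 Compound incubated with NADPH-fortified hepatic microsomes from rat, dog, monkey or human. Oxidative metabolism monitored.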

[8] = molecular target: T2, Muscarinic acetylcholine receptor M2 (Homo sapiens) (UniProt P08172); experiment: Agonist activity at human muscarinic M2 receptor expressed in CHONFAT cells assessed as increase in acetylcholine-induced calcium mobilization at 10 uM preincubated for 4 mins measured after 1 hr by FLIPR assay; type: functional, cell-based; summary of the method: as §3
T2 sequence (whole entry): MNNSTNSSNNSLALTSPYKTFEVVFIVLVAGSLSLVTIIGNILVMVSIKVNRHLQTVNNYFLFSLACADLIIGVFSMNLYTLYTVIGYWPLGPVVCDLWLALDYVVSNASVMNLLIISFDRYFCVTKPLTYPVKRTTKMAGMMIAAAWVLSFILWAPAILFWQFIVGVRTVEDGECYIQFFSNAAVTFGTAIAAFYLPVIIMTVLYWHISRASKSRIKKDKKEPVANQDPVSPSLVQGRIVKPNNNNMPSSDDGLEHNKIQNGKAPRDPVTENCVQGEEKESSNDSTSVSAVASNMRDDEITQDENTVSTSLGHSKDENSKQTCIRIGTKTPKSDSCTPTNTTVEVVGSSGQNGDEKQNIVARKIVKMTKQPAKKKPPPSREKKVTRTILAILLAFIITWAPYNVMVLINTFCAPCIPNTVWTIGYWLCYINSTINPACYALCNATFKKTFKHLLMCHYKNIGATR

Plasma = experiment: Drug level in Sprague-Dawley rat plasma at 10 mg/kg, po; type: ADME, organism-based; parameters: dose 10 mg/kg, route oral; details: in vivo; summary of the method: as §1
Brain = experiment: Drug level Sprague-Dawley rat brain at 10 mg/kg, po; type: ADME, organism-based; parameters: dose 10 mg/kg, route oral; details: in vivo, read-out: Drug uptake; summary of the method: as §1
[9] = Metabolic stability in dog NADPH-fortified hepatic microsomes assessed as oxidative metabolism; type: ADME, Canis lupus familiaris, Liver; summary of the method: as §4
Mus musculus [10] = experiment: Antiamnesic activity against scopolamine-induced dementia in ip dosed B6SJL mouse assessed as increase in freezing behavior after 24 hrs; type: functional, organism-based
Summary of the method: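 Male B6SJL mice, 10 weeks old and naive (n = 12–16/group), were given compound IP in 5% beta-cyclodextrin and/or scopolamine 0.3 mg/kg in 0.9% saline 30 min before training. Training was 2 tone (3 kHz, 85 dB, 30 s)–footshock (0.5 mA, 1 s) pairings 2 min apart. Freezing in the same chamber was video-scored 24 h later.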

[11] = Agonist activity at dog muscarinic M1 receptor expressed in CHOK1 cells assessed as potentiation of acetylcholine-induced calcium mobilization preincubated for 4 mins measured after 1 hr by FLIPR assay; type: functional, Canis lupus familiaris, CHO-K1; summary of the method: as §3
[12] = Plasma protein binding in rat serum by equilibrium dialysis method; type: ADME, cell-free; details: read-out: PPB (converted)
Summary of the method: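 Protein binding measured by equilibrium dialysis against rat or human serum.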

Voltage-gated inwardly rectifying potassium channel KCNH2, sequence (Q12809 whole entry): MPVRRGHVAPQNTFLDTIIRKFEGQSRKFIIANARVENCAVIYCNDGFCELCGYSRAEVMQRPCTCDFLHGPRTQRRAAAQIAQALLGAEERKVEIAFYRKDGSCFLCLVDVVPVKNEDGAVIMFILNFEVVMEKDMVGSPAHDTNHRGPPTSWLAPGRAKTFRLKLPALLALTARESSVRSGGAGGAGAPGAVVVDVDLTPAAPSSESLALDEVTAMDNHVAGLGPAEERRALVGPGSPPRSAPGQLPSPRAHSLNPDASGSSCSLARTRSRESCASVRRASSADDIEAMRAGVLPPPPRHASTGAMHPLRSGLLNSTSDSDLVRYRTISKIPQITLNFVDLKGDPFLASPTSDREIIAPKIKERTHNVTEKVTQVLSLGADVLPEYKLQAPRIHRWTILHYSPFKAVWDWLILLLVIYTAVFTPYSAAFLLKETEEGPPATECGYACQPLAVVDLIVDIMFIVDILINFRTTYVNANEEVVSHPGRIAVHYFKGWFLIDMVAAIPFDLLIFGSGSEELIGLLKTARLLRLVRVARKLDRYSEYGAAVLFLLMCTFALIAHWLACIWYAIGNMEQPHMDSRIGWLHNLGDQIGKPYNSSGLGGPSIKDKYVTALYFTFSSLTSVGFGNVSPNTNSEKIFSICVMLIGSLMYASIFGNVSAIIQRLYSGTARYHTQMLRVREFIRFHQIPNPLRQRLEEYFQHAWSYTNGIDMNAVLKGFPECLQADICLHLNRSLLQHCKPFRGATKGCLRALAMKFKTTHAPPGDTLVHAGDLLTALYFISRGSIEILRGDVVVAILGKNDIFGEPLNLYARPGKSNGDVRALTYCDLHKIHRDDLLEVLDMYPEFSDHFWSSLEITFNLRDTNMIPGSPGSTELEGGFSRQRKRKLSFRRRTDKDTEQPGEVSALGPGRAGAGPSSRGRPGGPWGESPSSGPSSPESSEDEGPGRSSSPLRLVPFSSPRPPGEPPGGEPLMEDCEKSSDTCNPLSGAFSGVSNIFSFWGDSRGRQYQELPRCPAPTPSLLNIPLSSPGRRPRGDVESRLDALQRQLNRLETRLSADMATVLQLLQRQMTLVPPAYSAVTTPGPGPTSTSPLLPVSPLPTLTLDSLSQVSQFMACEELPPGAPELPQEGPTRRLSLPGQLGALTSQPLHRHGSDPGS
Muscarinic acetylcholine receptor M3 (Homo sapiens), sequence (P20309 whole entry, looked up): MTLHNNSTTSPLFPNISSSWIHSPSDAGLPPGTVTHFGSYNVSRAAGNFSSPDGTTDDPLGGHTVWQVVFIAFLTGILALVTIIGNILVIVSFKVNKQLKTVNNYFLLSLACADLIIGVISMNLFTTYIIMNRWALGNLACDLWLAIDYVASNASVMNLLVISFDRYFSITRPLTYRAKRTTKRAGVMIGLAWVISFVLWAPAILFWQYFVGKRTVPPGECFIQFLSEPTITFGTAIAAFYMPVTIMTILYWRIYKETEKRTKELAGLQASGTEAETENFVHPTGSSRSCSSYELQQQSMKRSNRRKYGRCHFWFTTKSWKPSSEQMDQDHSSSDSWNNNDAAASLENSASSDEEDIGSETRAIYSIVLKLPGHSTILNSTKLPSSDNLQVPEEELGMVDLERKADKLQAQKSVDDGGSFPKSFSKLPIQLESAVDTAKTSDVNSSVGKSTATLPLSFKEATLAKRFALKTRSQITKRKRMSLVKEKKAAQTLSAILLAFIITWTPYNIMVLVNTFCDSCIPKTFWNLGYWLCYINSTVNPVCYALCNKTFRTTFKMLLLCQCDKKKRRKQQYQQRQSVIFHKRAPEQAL

SMILES: N#CC1(c2ccccn2)CCN(Cc2cc(C(=O)O)c(=O)n3ccccc23)CC1 [MSD-M1PAM]
- concentration (Cerebrospinal fluid): 135 nM
- fold change (FC) [1]: 3
- clearance [2]: 7.4 mL/min/kg
- IC50 [3]: > 30 µM
- bioavailability [4]: 62%
- Activity (Mus musculus [5]): Active
- Activity [6]: inactive
- Stability [7]: Stable
- Activity [8]: inactive
- concentration (Plasma): 1480 nM
- concentration (Brain): 306 nM
- Stability [9]: Stable
- Activity (Mus musculus [10]): Dose-dependent effect
- IP [11]: 100 nM
- fraction unbound [12]: 0.318
